Source: PubChem BioAssay
A selection: hits, their analogues and other compounds. The true share with any hit is near 1.8%.
RanGTP-Impb inh – inhibitors of RanGTP-importin-beta interaction, primary screen, biochemical, FRET, CFP-Ran, YFP-importin-beta, homogeneous. cell-free CFP-Ran/YFP-importin-beta FRET ratio. inhibition, % (test concentration not listed). 300,000 compounds, 1.1% hits. AID 2216;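 active means more than half of the replicate wells show a fall in the fluorescence ratio signal beyond about 16%, limit read from the data, passing the limit was not always enough; inconclusive means exactly half of the replicate wells pass the set limit; inactive means fewer than half of replicates pass the limit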;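 further: 0% = DMSO wells and 100% = Ran loaded with GDP instead of GTP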
Runt-SMMHC FRET – inhibitors of human RUNX1 Runt domain binding to CBFb-SMMHC; AID 1434; Q01196+Q13951; Cerulean-Runt/Venus-CBFb-SMMHC FRET ratio 530/480, 1 h; 220,000 compounds, 0.74% hits; inhibition, % at 20 µM;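 active means mean inhibition across duplicate retests at 20 µM reaching about 50%, limit read from the data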;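 further: 0% = DMSO wells and 100% = wells with excess untagged CBFb-SMMHC; inhibitors lower the FRET ratio by blocking Runt binding to CBFb-SMMHC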
Platelet DG rel – modulates dense granule release in human platelets. inhibition, %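 (compounds screened at 7.5 µM in platelet-rich plasma)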. human platelet-rich plasma, SFLLRN dense granule ATP release, luminescence. 300,000 compounds, 0.22% hits;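 active means mean replicate score, as percent of positive control, at or above 50; inconclusive means mean below 50 but at least one replicate at or above 50; inactive means mean and every replicate below 50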
Rce1 inhib – blocks yeast Ras-converting enzyme; 290,000 compounds, 0.27% hits; yeast membranes, quenched prenylated peptide cleavage fluorescence; AID 2563; calls only; Q03530;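 active means fall in fluorescence gain of 50% or more versus controls, with final raw signal at or below 3038400; inconclusive means same 50% fall but final raw signal above 3038400; inactive means fall in fluorescence gain under 50%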;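 further: plate controls were neutral control wells for no effect and wells lacking membranes for full effect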
Target sequence (Q03530 whole entry, looked up): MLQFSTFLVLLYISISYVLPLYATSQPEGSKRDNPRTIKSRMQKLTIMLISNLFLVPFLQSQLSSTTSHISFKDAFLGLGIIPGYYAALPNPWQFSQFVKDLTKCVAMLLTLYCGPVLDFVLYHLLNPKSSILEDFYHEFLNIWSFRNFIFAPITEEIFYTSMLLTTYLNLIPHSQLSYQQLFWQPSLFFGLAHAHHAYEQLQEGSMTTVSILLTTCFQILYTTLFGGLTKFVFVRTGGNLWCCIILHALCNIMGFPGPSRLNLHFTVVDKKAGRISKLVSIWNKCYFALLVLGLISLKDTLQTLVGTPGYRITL
Runt-CBFb FRET – blocks binding of human RUNX1 Runt domain to CBFb. Q01196+Q13951. Cerulean-Runt/Venus-CBFb FRET ratio 530/480, 1 h. inhibition, % at 20 µM. 220,000 compounds, 0.46% hits;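 active means inhibition over about 50% at 20 µM in the single-dose screen, limit read from the data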;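 further: 0% = DMSO wells and 100% = excess unlabeled CBFb competitor control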
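Measured by: fluorescence energy transfer, 422 nm excitation, 530/480 nm emission; Assay system: Cerulean-Runt domain; Medium: Tris pH 7.5 buffer with BSA; Measure: loss of energy transfer signal; Controls: 5 µM unlabeled CBFb as full-inhibition high control; Incubation: protein complex preformed 1 h, compound exposure 1 h, room temperature, dark.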
Active calls of the source: *; i = inactive; ? = inconclusive; . = no result shown; + = active, no number.

SMILES	RanGTP-Impb inh	Runt-SMMHC FRET	Platelet DG rel	Rce1 inhib	Runt-CBFb FRET
Cc1cccc2cc(C#N)c(N3CCC(O)CC3)nc12	28.5*	70.6*	-3.4	i	35.5
COCCCNC(=O)/C(C#N)=C/c1c(N2CCN(C)CC2)nc2ccccn2c1=O	87.2*	.	0.0	i	.
CNc1c(NS(=O)(=O)c2ccc(F)cc2)c(=O)oc2ccccc12	0.4	.	-9.6	i	.
CCCn1c(=N)c(C#N)cc2c(=O)n3cccc(C)c3nc21	147.5*	.	-0.5	i	.
c1ccc2c(C3=NNC(=NC4CCCCC4)SC3)c[nH]c2c1	1.0	0.5	-0.3	i	4.9
Cc1cc(N2C(=O)C(O)=C(C(=O)c3cc4ccccc4o3)C2c2cccs2)no1 (stereo not given)	42.3*	.	-15.0	i	.
Cc1[nH]n(-c2ccccc2)c(=S)c1C=Nc1ccc([N+](=O)[O-])cc1	.	73.8*	.	.	-7.4
COc1ccc(Cl)cc1C(=O)Nc1ccc2c(c1)OCCO2	?	.	0.7	i	.
O=C(NCC1CCCO1)C(=O)NCC(c1ccco1)N1CCN(c2ccccc2F)CC1 (stereo not given)	1.4	2.6	-11.3	i	-4.4
CCCCn1c(CNC(C)=O)nc2ccccc21	0.6	-1.2	5.3	i	2.5
O=c1ccc2cc3c4c(c2o1)CCCN4CCC3	92.0*	3.8	18.6	i	4.8
CCN(CC)S(=O)(=O)c1ccc(N=Cc2c(C)c(C#N)c(=O)n(C)c2O)cc1	-0.9	-6.8	13.4	i	-1.7
CCCCNC1=C(Br)C(=O)CC(C)(C)C1	-0.7	-0.8	-11.8	i	-1.2
CCN(C(=O)CN1CCc2ccccc21)c1c(N)n(Cc2ccccc2)c(=O)[nH]c1=O	6.5	57.0*	7.1	i	9.4
COCCNC(=S)NCCCNc1nc2cc3c(cc2cc1C#N)OCO3	87.5*	48.5	-1.1	i	15.1
COc1ccc(Cl)cc1N(CC(=O)N(C)C)S(=O)(=O)c1ccc(C)c([N+](=O)[O-])c1	3.8	-1.6	7.2	.	-1.1
COc1cccc(C(C(=O)NC2CCCC2)N(C(=O)c2csnn2)C2CC2)c1 (stereo not given)	0.8	.	-3.0	i	.
O=Cc1cn(CC(=O)N2CCCCC2)c2ccccc12	-2.1	1.4	3.2	i	-3.1
O=Cc1cc(CCC(=O)O)ccc1O	6.9	.	-1.2	i	.
CC1(C)Cc2c(c(-c3ccco3)nc3sc4c(NCCN5CCOCC5)ncnc4c23)CO1	-4.6	10.1	3.5	i	14.5
Cc1[nH]c(=O)c(C#N)c(C)c1CSc1ncccn1	1.9	.	49.7*	i	.
Cc1ccc(-c2noc(CN3CCC(C(N)=O)CC3)n2)cc1	-1.5	2.6	-8.3	i	-0.8
CC(=O)c1cc2c(s1)-c1cc(F)ccc1OC2	-39.4	88.1*	1.9	.	-53.9
O=C(Nc1ccc(-c2nc3ccccc3[nH]2)cc1)c1ccc2c(c1)OCO2	5.8	-5.5	-1.3	i	-5.7
c1ccc2c(C3=NNC(=NC4CC4)SC3)c[nH]c2c1	2.5	9.0	55.9*	i	18.4
SMILES	RanGTP-Impb inh	Runt-SMMHC FRET	Platelet DG rel	Rce1 inhib	Runt-CBFb FRET
COc1ccc(OC)c(N2C(=O)CC(Cc3cc(C)cc(C)c3)C2=O)c1 (stereo not given)	31.2*	1.0	-2.2	i	-5.2
CC1=C(C(=O)Nc2ccccn2)C(c2cn(C)nc2C)C2=C(CCCC2=O)N1 (stereo not given)	?	34.0	6.1	.	10.5
CCn1c(C)nc2c(=O)oc3ccccc3c21	4.3	-1.8	2.8	+	0.2
COc1ccc(CNC(=O)c2cc3c(=O)n4ccccc4nc3n(Cc3cccnc3)c2=N)cc1	71.9*	150.1*	11.2	i	71.6*
Cc1cc(=O)n2nc(N3CCCC(C(=O)NCc4ccccc4)C3)sc2n1 (stereo not given)	1.5	.	69.2*	i	.
Cc1ccc(-c2cc3nc(C)cc(NCc4ccco4)n3n2)cc1	37.8*	14.4	19.6	i	5.4
COc1ccc(CN(C(=O)c2snc(C(N)=O)c2N)C(C(=O)NC(C)(C)C)c2ccco2)cc1 (stereo not given)	?	1.7	5.7	i	-4.9
CCC1(c2ccccc2)NC(=O)N(CC(=O)Nc2ccc3c(c2)OCO3)C1=O (stereo not given)	-1.5	1.7	7.4	i	-1.0
c1ccc(-c2nc(N3CCCC3)nc3ccccc23)cc1	34.2*	18.7	-0.8	i	6.6
CCOc1ccc(-c2c(C(=O)N/N=C/c3cccs3)nnn2-c2nonc2N)cc1	6.6	.	-2.6	+	.
COc1ccc(OCCN2C(=O)c3ccccc3C2=O)cc1	5.6	-1.0	-1.0	i	0.9
Cc1ccc(C23CC4CC(CC(C(=O)N5CCN(C)CC5)(C4)C2)C3)cc1	1.6	4.0	9.0	i	-1.6
N#CC(C#N)=C1C=CC=CN1/C(=C\c1ccccc1)C(=O)c1cccs1	27.5*	40.5	17.8	i	23.9
COc1cc(OC)c(OC)cc1/C=N/Nc1ncnc2c1[nH]c1ccccc12	?	75.0*	-8.4	i	19.6
CCN1CCN(c2nc3ccccn3c(=O)c2/C=C(\C#N)S(=O)(=O)c2ccccc2)CC1	76.8*	12.2	-4.1	i	14.9
CCc1cccc(C)c1NS(=O)(=O)Cc1ccccc1	-3.4	.	-2.2	i	.
Cc1c(CCC(=O)O)c(=O)oc2cc(O)ccc12	2.7	74.7*	16.3	?	32.6
CCOC(=O)/C(C#N)=C1/C=C(C)NC(c2ccccc2O)=N1	3.5	60.7*	0.5	i	25.3
COc1ccc(-c2nn(-c3ccccc3)cc2C(=O)N2CCN(S(=O)(=O)c3cccc(F)c3)CC2)cc1	?	.	19.3	i	.
CC(C)(C)C(Cn1ccnc1)NC(=O)c1ccc2nc(C3CC3)oc2c1 (stereo not given)	-4.8	.	57.8*	i	.
CCOc1ccc(NC(=O)COc2cccc3c2CCN(Cc2cccnc2)C3=O)cc1	-3.7	.	-3.9	i	.
C=CCN1C(=O)c2ccc(C(=O)N3CCN(S(=O)(=O)c4cccc(F)c4)CC3)cc2C1=O	?	.	0.4	i	.
COc1ccc(OC)c(C2C(C#N)=C(N)Oc3cc(N)ccc32)c1 (stereo not given)	46.7*	32.9	2.6	i	30.2
CC(C)N1CCc2c(sc(NC(=O)CCS(=O)(=O)c3ccccc3)c2C(N)=O)C1	152.6*	.	-13.8	i	.
COc1ccccc1C1=NN(C2=NN=C(N)Cc3ncnn32)C(O)(C(F)(F)F)C1 (stereo not given)	1.1	1.2	-4.7	+	2.5
C/C(=N\Nc1nc2ccccc2s1)c1cccs1	22.4*	2.1	2.9	i	-3.2
Cc1cc(C(=O)CN2C(=O)NC3(CCCCC3)C2=O)c(C)n1-c1ccc2c(c1)OCO2	-1.7	3.5	5.5	i	8.1
COc1ccc(Cl)cc1NC(=O)C1Cc2cc(S(=O)(=O)N3CCCC3)ccc2N1C(C)=O (stereo not given)	1.1	.	3.9	i	.
